Compound activity (PubChem)
RGS7-Gao reg – regulators of human RGS7-Galphao interaction. P09471. binding response (% of control), % at 10 µM. AID 1439. 220,000 tested, 0.35% active. Multiplexed bead flow cytometry, RGS7-Galphao binding; actives lie on both sides; in the data active = binding response below about 49% or above about 150%; inconclusive = no clear call, values can overlap the other calls; inactive = in between;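 note: fluorescent Galphao held in activated GDP-AlF4 state binding bead-coupled RGS7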
Target sequence (P09471 whole entry, looked up): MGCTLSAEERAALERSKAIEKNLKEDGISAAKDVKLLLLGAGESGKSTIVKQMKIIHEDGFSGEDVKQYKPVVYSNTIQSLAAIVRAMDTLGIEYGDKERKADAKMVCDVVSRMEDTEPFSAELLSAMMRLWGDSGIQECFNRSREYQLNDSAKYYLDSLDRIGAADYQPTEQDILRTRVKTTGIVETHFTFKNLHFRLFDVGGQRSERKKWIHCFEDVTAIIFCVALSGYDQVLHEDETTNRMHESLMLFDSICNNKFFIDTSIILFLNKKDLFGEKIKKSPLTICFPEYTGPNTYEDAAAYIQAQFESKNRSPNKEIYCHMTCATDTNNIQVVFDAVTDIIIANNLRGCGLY
Biofilm kill mix – mixtures killing C. albicans biofilm; AID 1242; C. albicans biofilm persisters + clotrimazole, fluorescence viability; primary screen in compound mixtures of four per well; inhibition, % at 7.6 µM; 120,000 tested, 0.02% active;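 active = inhibition above 30.3% in the primary screen of four-compound pools, then above 30% when the compound was retested; inconclusive = passed the primary limit but could not be retested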;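 note: compounds exposed to preformed 24 h biofilms for 48 h; 0% = untreated biofilm control and 100% = clotrimazole plus chlorhexidine kill blank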
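Test system: C. albicans CAF4-2 wild-type biofilms; buffer or medium: RPMI/MOPS medium, pH 7.0; schedule: 24 h biofilm formation, then 48 h compound exposure, 37 °C; detection: Alamar Blue fluorescence; measure: percent inhibition of biofilm viability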
RGS8-Gao reg – regulators of human RGS8-Galphao interaction; response (percent of control binding), % at 10 µM; 220,000 tested, 0.34% active; multiplexed bead flow cytometry, RGS8-Galphao binding; actives lie on both sides; AID 1423; in the data active = response below about 60% or above about 140%; inactive = in between;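 note: Galphao activated as the GDP aluminium fluoride complex binding bead-coupled RGS8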
RGS16-Gao HTS – regulators of human RGS16-Galphao interaction; O15492+P09471; bead-based flow cytometry RGS16-Galphao binding, fluorescence; actives lie on both sides; binding response (% of control), % at 10 µM; 220,000 tested, 0.38% active; AID 1441; call rule not given here;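 note: Galphao activated by GDP with aluminum fluoride before binding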
RGS4-Gao reg – modulates binding of RGS4 to human Galphao | binding response (% of control), % at 10 µM | Multiplexed bead flow cytometry; actives lie on both sides | 220,000 tested, 0.33% active; in the data active = binding response below about 49% or above about 150%; inactive = in between;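 note: fluorescent Galphao activated with aluminum fluoride binding bead-coupled RGS4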
The depositor's hits bear a star; ? = inconclusive; · = no result shown; + = active, no number; [ ] = another dose, or the depositor's remark. A selection: hits, their analogues and other compounds. The true share with any hit is near 0.74%.

SMILES	RGS7-Gao reg	Biofilm kill mix	RGS8-Gao reg	RGS16-Gao HTS	RGS4-Gao reg
CCCCCC(=O)Nc1cccc(C2=NOC3(C2)C[C@@H](C(N)=O)N(C(=O)C2(C)CC2)C3)c1 (stereo partly specified)	?	13	101	102	99
CCOc1ccc(OCCCCNCCN)cc1	103	·	104	107	103
O=S(=O)(NCC(Nc1ccc(Cl)cc1)c1ccccc1)c1ccccc1 (stereo unspecified)	101	9	101	103	100
CC(C)(C)c1ccc(-c2cn(-c3ccc(Br)cc3)c3[n+]2CCCS3)cc1	96	31*	101	106	103
Cc1[nH]c2ccccc2c1C(=O)CSC(=S)N1CCCCC1	102	26	101	97	98
COc1cccc(/C=N/NC(=O)c2ccc(=O)n(C)c2)c1OC	105	21	103	101	102
Cc1nc(-c2cccnc2)sc1C(=O)N/N=C/c1ccccc1Cl	?	10	100	101	101
CC(=O)N1CCN(c2c(F)c(F)c(C(F)(F)F)c(F)c2F)CC1	102	62*	104	109	105
CC(=O)C1=C(O)C(=O)N(Cc2cccnc2)C1c1ccc(Cl)cc1 (stereo unspecified)	102	10	100	100	100
O=C(CNC(=O)c1ccccc1)N/N=C/c1cn[nH]c1-c1ccccc1	102	13	100	96	100
CC1=NN(c2ccc(N)cc2)C(=O)C1	12*	·	74	-44	35*
Cc1cccc(NC2SC(=O)NC2=O)c1 (stereo unspecified)	99	12	101	103	101
CCCOc1ccc(C(CC(=O)O)NC(=O)c2cccs2)cc1 (stereo unspecified)	103	·	101	99	100
OC12CCCCC1C(c1ccc3c(c1)OCO3)N(Cc1ccc(F)cc1)CC2 (stereo unspecified)	95	·	99	100	100
CCOC(=O)/C=C(\C)Nc1cc(C)nn1-c1ccccc1	11*	·	8.3*	-13	23*
CC(C)=NNc1nc(-c2ccccc2)c(C)s1	97	13	94	94	97
CN(C)c1ccc(/C=C/c2ccc3ccccc3[n+]2C)cc1	103	34*	105	105	100
CCCn1c(CN2CCN(C)CC2)nc2ccccc21	16*	·	13*	14*	23*
O=C(NCCc1ccccc1)c1ccc(Cl)nc1	100	7	105	119	103
COc1ccc(OC)c(S(=O)(=O)N2CCC(C(=O)N3CCc4ccccc4C3)CC2)c1	99	·	99	96	100
CCN1/C(=C/C=C/c2oc3ccc(-c4ccccc4)cc3[n+]2CC)Oc2ccc(-c3ccccc3)cc21	+[activator]	-5	300*[activator]	+[activator]	+[activator]
COc1ccc(N(CC(=O)N/N=C(\C)CCc2ccccc2)S(=O)(=O)c2ccc(C)cc2)cc1	?	14	106	106	104
O=C(O)C[C@@H](O)C(=O)O	97	16	100	100	97
CCC(C)(C)n1nnnc1CN1CCN(c2ccc(OC)cc2)CC1	107	9	97	99	102
Cc1ccc(Nc2nc(N)nc(CN3CCN(Cc4ccc5c(c4)OCO5)CC3)n2)cc1C	97	33*	102	105	97
SMILES	RGS7-Gao reg	Biofilm kill mix	RGS8-Gao reg	RGS16-Gao HTS	RGS4-Gao reg
CCc1cccc(C)c1NC(=S)N(CCCN1CCOCC1)Cc1cccnc1	101	2	102	103	104
Cc1ccc(NC(CNS(=O)(=O)c2ccc(Cl)cc2)c2ccccc2)cc1 (stereo unspecified)	255*[activator]	·	94	124	215*[activator]
COc1ccc(NC(=O)COC(=O)[C@@H](NC(=O)c2c(F)cccc2F)C(C)C)cc1	164*[activator]	13	142*[activator]	142	150*[activator]
S=C(NCc1ccc2[nH]c3c(c2c1)CCCC3)Nc1ccccc1	50	13	70	55	49*
CCN(CC)C(=O)C[n+]1cccc(/C=N/O)c1	97	7	103	112	101
O=C(CSc1nc2ccccc2[nH]1)NCc1ccc(F)cc1	102	16	100	103	101
O=[N+]([O-])c1ccc(/C=C/C2=NN(c3ccccc3)C(c3ccco3)C2)cc1 (stereo unspecified)	246*[activator]	1	111	223*[activator]	285*[activator]
Cc1ccccc1NC(=O)Cn1nnc(-c2ccc(CN3CCC(C)CC3)cc2)n1	?	10	105	102	103
CCOC(=S)NC(=O)c1sc2ccccc2c1Cl	103	·	105	112	103
Oc1c(Cl)cc(Cl)c2cccnc12	99	43*	98	95	97
COc1ccccc1NC(=O)CCN1CCCCCC1	0.6*	·	4.6*	-2.5*	3.0*
COC(OC)c1ccnc(-c2ccc(OC(=O)c3ccccc3)cc2)n1	?	18	90	89	88
Cc1cc(=O)[nH]c(SCC(=O)Nc2cccc3ccccc23)c1C#N	184*[activator]	·	115	219*[activator]	224*[activator]
CC1CN(C(=O)C2(C)CC2(Cl)Cl)CC(C)O1 (stereo unspecified)	96	13	100	104	97
COc1ccc(NC(=O)CC(C)=O)c(OC)c1	?	11	102	99	101
O=C1S/C(=C\c2ccc(N3CCOCC3)o2)C(=O)N1Cc1ccc(F)cc1	153*[activator]	·	124	386	165*[activator]
CCOC(=O)C(NC(=O)CC)(N1CCc2ccccc2C1)C(F)(F)F (stereo unspecified)	95	·	101	100	100
O=C(N/N=C/c1cc([N+](=O)[O-])ccc1Cl)c1cc(-c2ccccc2)nc2ccccc12	?	20	104	105	97
O=C(COC(=O)CNC(=O)c1ccc(Cl)cc1)Nc1cccc(S(=O)(=O)N2CCCC2)c1	?	16	94	94	91
COc1cc(/C=C(\C#N)C(=O)NCC2CCCO2)ccc1OCCC(C)C (stereo unspecified)	?	22	99	83	79
